Measurements as given in ChEMBL document CHEMBL1136852, “Isolation and structure elucidation of parnafungins C and D, isoxazolidinone-containing antifungal natural products” (2009).
Values after ≈ are worked out from the molar mass of the structure shown.

What was measured:
Format in all cases: functional
Clavispora lusitaniae = assay: Antifungal activity against Candida lusitaniae ATCC 34449
Outline: (§1)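 MIC was determined in Sabouraud dextrose medium.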

Candida albicans [1] = assay: Antifungal activity against Candida albicans MY2323 expressing single copy of YSH1 gene
Outline: (§2)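 Wild-type C. albicans was tested alongside two heterozygote strains, each carrying a single copy of CLP1 or YSH1, to compare mechanism of action. The read-out was MIC.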

Pichia kudriavzevii = assay: Antifungal activity against Candida krusei ATCC 6258; outline: as §1
Candida tropicalis = assay: Antifungal activity against Candida Candida tropicalis ATCC 750; outline: as §1
Candida albicans [2] = assay: Antifungal activity against Candida albicans MY2323; outline: as §2
Nakaseomyces glabratus = assay: Antifungal activity against Candida glabrata ATCC 90030; outline: as §1
Candida albicans [3] = assay: Antifungal activity against Candida albicans MY2323 expressing single copy of CLP1 gene; outline: as §2
Candida parapsilosis = assay: Antifungal activity against Candida parapsilosis 22019; conditions: Lodderomyces parapsilosis; outline: as §1

Row | MIC (Clavispora lusitaniae) [µg/mL] | MIC (Candida albicans [1]) [µg/mL] | MIC (Pichia kudriavzevii) [µg/mL] | MIC (Candida tropicalis) [µg/mL] | MIC (Candida albicans [2]) [µg/mL] | MIC (Nakaseomyces glabratus) [µg/mL] | MIC (Candida albicans [3]) [µg/mL] | MIC (Candida parapsilosis) [µg/mL] | Structure (SMILES)
1 | 0.16 (≈ 0.344 µM) | 0.03 (≈ 0.0645 µM) | 0.08 (≈ 0.172 µM) | 2.5 (≈ 5.37 µM) | 2 (≈ 4.3 µM) | > 10 | 0.03 (≈ 0.0645 µM) | > 10 | COC(=O)[C@]12Oc3cc4c(c(OC)c3C(=O)C1=C(O)CC[C@@H]2O)-c1cccc2c(=O)on(c12)C4 [PARNAFUNGIN A]
2 | 0.16 (≈ 0.334 µM) | 0.004 (≈ 0.00834 µM) | 0.016 (≈ 0.0334 µM) | 0.6 (≈ 1.25 µM) | 0.016 (≈ 0.0334 µM) | 5 (≈ 10.4 µM) | 0.004 (≈ 0.00834 µM) | 2.5 (≈ 5.21 µM) | COC(=O)[C@]12Oc3cc4c(c(OC)c3C(=O)C1=C(O)[C@@H]1O[C@@H]1[C@@H]2O)-c1cccc2c(=O)on(c12)C4 [PARNAFUNGIN D]
